Measurements published in ChEMBL document CHEMBL4825665, “Effective degradation of EGFRL858R+T790M mutant proteins by CRBN-based PROTACs through both proteosome and autophagy/lysosome degradation systems” (Eur J Med Chem, 2021).
Calls of active or inactive are those of the source. No cut-off for these calls is given here.

Experiments:
[1] = Antiproliferative activity against human PB1 cells assessed as inhibition of cell growth measured after 72 hrs by CCK-8 assay; assay type: functional, cell-based; details: PB1, 72 h
Summary of the method: (§1)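 Cells seeded at 3000 cells/well in 96-well plates and treated with graded compound concentrations one day later for 72 h. CCK-8 was added for 1–4 h and absorbance read at 450 nm. Lung cancer lines were kept in RPMI 1640 with 10% fetal calf serum at 37 °C and 5% CO₂.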

HCC827 = assay: Antiproliferative activity against human HCC827 cells assessed as inhibition of cell growth measured after 72 hrs by CCK-8 assay; assay type: functional, cell-based; details: HCC827, 72 h; summary of the method: as §1
BaF3 = assay: Antiproliferative activity against mouse BaF3 cells assessed as inhibition of cell growth measured after 72 hrs by CCK-8 assay; assay type: functional, cell-based; details: BaF3, 72 h; summary of the method: as §1
BJ = assay: Cytotoxicity against human BJ cells assessed as inhibition of cell growth measured after 72 hrs by CCK-8 assay; assay type: cell-based; summary of the method: as §1
[2] = system: Protein cereblon/Epidermal growth factor receptor (Homo sapiens), P00533+Q96SW2 [L858R,T790M]; assay: Protac activity at CRBN/EGFR L858R/T790M mutant in human NCI-H1975 cells assessed as induction of EGFR degradation measured after 16 hrs by Western blot assay; assay type: cell-based
Summary of the method: (§2)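 Cells seeded at 1-3X10^5/well and treated one day later with compounds at the concentrations and times given. Lysed in RIPA buffer with protease inhibitors. 15 µg protein run on 8% SDS-PAGE, transferred to nitrocellulose, probed for EGFR or phospho-EGFR, ECL detection. Lung lines kept in RPMI 1640 with 10% fetal calf serum, 37 °C, 5% CO2. DC50 is an estimated value. Repeated more than 3 times.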

[3] = target: T1, Protein cereblon/Epidermal growth factor receptor (Homo sapiens, UniProt P00533+Q96SW2); assay: Protac activity at CRBN/EGFR in human PB1 cells assessed as induction of EGFR degradation by Western blot assay; assay type: cell-based
[4] = target: T1, Protein cereblon/Epidermal growth factor receptor; assay: Protac activity at CRBN/EGFR in mouse BaF3 cells assessed as induction of EGFR degradation by Western blot assay; assay type: cell-based
[5] = system: Protein cereblon/Epidermal growth factor receptor (Homo sapiens), P00533+Q96SW2 [UNDEFINED MUTATION]; assay: Protac activity at CRBN/EGFR exon 19 deletion mutant in human PC-9 cells assessed as induction of EGFR degradation at >10 nM measured after 48 hrs by Western blot assay; assay type: cell-based; details: dose nM >10, time 48.0 hrs; summary of the method: as §2
[6] = system: Protein cereblon/Epidermal growth factor receptor (Homo sapiens), P00533+Q96SW2 [L858R,T790M]; assay: Protac activity at CRBN/EGFR L858R/T790M mutant in human NCI-H1975 cells assessed as induction of EGFR degradation at 50 nM measured after 16 hrs by Western blot assay; assay type: cell-based; summary of the method: as §2
[7] = system: Protein cereblon/Epidermal growth factor receptor (Homo sapiens), P00533+Q96SW2 [L858R,T790M]; assay: Protac activity at CRBN/EGFR L858R/T790M mutant in human NCI-H1975 cells assessed as induction of EGFR degradation measured after 48 hrs by Western blot assay; assay type: cell-based; details: dose 30-500 nM; summary of the method: as §2
[8] = system: Protein cereblon/Epidermal growth factor receptor (Homo sapiens), P00533+Q96SW2 [L858R,T790M]; assay: Protac activity at CRBN/EGFR L858R/T790M mutant in human NCI-H1975 cells assessed as induction of EGFR degradation at 300 nM measured after 8 to 72 hrs by Western blot assay relative to control; assay type: cell-based; details: time 8-72 hrs
[9] = system: Protein cereblon/Epidermal growth factor receptor (Homo sapiens), P00533+Q96SW2 [UNDEFINED MUTATION]; assay: Protac activity at CRBN/EGFR exon19 deletion/T790M mutant in human PC-9 cells transfected with BRCA1 assessed as induction of EGFR degradation at 1 to 1000 nM measured after 48 hrs by Western blot assay; assay type: cell-based; details: dose 1-1000 nM; summary of the method: as §2
NCI-H1975 [10] = assay: Induction of apoptosis in human NCI-H1975 cells expressing EGFR L858R/T790M mutant assessed as decrease in number of viable cells measured after 72 hrs by Annexin-V/FITC staining based flow cytometry method; assay type: functional, cell-based
Summary of the method: (§3)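 H1975 cells (8 × 10⁴/well, 12-well plates) treated one day after seeding at graded concentrations for 72 h. Collected, stained with Annexin V-FITC, and apoptosis measured by flow cytometry.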

[11] = system: Protein cereblon/Epidermal growth factor receptor (Homo sapiens), P00533+Q96SW2 [L858R,T790M]; assay: Protac activity at CRBN/EGFR L858R/T790M mutant in human NCI-H1975 cells assessed as induction of EGFR degradation at 30 to 500 nM by Western blot assay; assay type: cell-based; details: dose 30-500 nM, time 16-48 hrs, TDE = time-dependent effect
NCI-H1975 [12] = assay: Induction of apoptosis in human NCI-H1975 cells expressing EGFR L858R/T790M mutant assessed as increase in number of apoptotic cells measured after 72 hrs by Annexin-V/FITC staining based flow cytometry method; assay type: functional, cell-based; summary of the method: as §3
[13] = target: T1, Protein cereblon/Epidermal growth factor receptor; assay: Protac activity at CRBN/EGFR in human PC-9 cells assessed as induction of EGFR degradation by Western blot assay relative to control; assay type: cell-based
Summary of the method: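 PC9 cells (EGFR Ex19del) seeded at 1–3 × 10⁵/well in 12-well plates and treated the next day with graded degrader concentrations for 48 h. Lysed in RIPA buffer with protease inhibitors, 15 µg protein resolved on 8% SDS-PAGE, and EGFR detected by immunoblot with ECL. DC50 estimated from blots; experiments repeated more than 3 times.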

[14] = system: Protein cereblon/Epidermal growth factor receptor (Homo sapiens), P00533+Q96SW2 [L858R,T790M]; assay: Protac activity at CRBN/EGFR L858R/T790M mutant in human NCI-H1975 cells assessed as induction of EGFR degradation at 30 nM measured after 16 hrs by Western blot assay; assay type: cell-based; summary of the method: as §2
NCI-H1975 [15] = assay: Antimigratory activity in human NCI-H1975 cells expressing EGFR L858R/T790M mutant at 300 to 500 nM measured after 24 hrs by wound healing assay; assay type: functional, cell-based; details: dose 300-500 nM
Summary of the method: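 H1975 cells seeded in 24-well plates, scratched at confluence with a pipette tip 24 h later and washed three times with PBS. Then incubated with degrader at 300 or 500 nM. Six photos per well taken at set time points, and the uncovered wound area quantified.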

NCI-H1975 [16] = assay: Inhibition of cell invasion in human NCI-H1975 cells expressing EGFR L858R/T790M mutant assessed at 500 nM measured after 18 hrs by transwell assay; assay type: functional; set-up: scale not given: the % may be the effect or the level left
Summary of the method: (§4)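 GFP-expressing H1975 cells were trypsinised and resuspended in serum-free medium containing compound. Seeded into Matrigel-coated transwell inserts (8 µm pores) above RPMI 1640 full growth medium, at 37 °C and 5% CO₂. Invaded cells imaged by fluorescence microscopy in five random fields per insert and counted. Three independent repeats.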

NCI-H1975 [17] = assay: Inhibition of cell invasion in human NCI-H1975 cells expressing EGFR L858R/T790M mutant assessed at 500 nM measured after 42 hrs by transwell assay; assay type: functional; set-up: scale not given: the % may be the effect or the level left; summary of the method: as §4

SMILES: C=CC(=O)Nc1cc2c(Nc3ccc(F)c(Cl)c3)ncnc2cc1OCCCN1CCN(C(=O)CCCCCNc2cccc3c2C(=O)N(C2CCC(=O)NC2=O)C3=O)CC1 (centres undefined)
- IC50 [1]: 45 nM
- IC50 (HCC827): 2.12 nM
- IC50 (BaF3): 71.3 nM
- IC50 (BJ): > 10000 nM
- Activity [2]: Active
- DC50 [3]: Not Active
- DC50 [4]: 100 nM
- Activity [5]: Dose-Dependent Effect
- Activity [6]: Active
- Activity [7]: Dose-Dependent Effect
- Activity [8]: 98%
- Activity [9]: inactive
- Activity (NCI-H1975 [10]): Dose-Dependent Effect
- Activity [11]: Tde
- Activity (NCI-H1975 [12]): Active
- %max [13]: 40%

SMILES: C=CC(=O)Nc1cc2c(Nc3ccc(F)c(Cl)c3)ncnc2cc1OCCCN1CCN(C(=O)CCCCCCNc2cccc3c2C(=O)N(C2CCC(=O)NC2=O)C3=O)CC1 (centres undefined)
- IC50 [1]: 89.5 nM
- IC50 (HCC827): 1.15 nM
- IC50 (BaF3): 51.3 nM
- IC50 (BJ): > 10000 nM
- Activity [2]: Active
- DC50 [3]: Not Active
- DC50 [4]: 100 nM
- Activity [5]: Dose-Dependent Effect
- Activity [14]: Active
- Activity [7]: Dose-Dependent Effect
- Activity [8]: 98%
- Activity [9]: inactive
- Activity (NCI-H1975 [10]): Dose-Dependent Effect
- Activity (NCI-H1975 [15]): Active
- Activity (NCI-H1975 [16]): 38%
- Activity (NCI-H1975 [17]): 40%
- Activity [11]: Tde
- Activity (NCI-H1975 [12]): Active
